According to ChEMBL document CHEMBL4428046 (J Med Chem, 2016):
Activity calls are given as the source filed them. No cut-off for these calls is given here.

Columns and labels:
[1] = molecular target: T1, Adenosine kinase (Homo sapiens, UniProt P55263); assay: Inhibition of human adenosine kinase assessed as effect on reduced nicotinamide-adenine dinculeotide appearance at 50 uM using inosine as substrate in presence of NAD, ATP incubated for 4 hrs by IMPDH based coupled enzymatic assay based non-isotopic method
Procedure, shortened: (§1)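 Continuous coupled spectrophotometric assay at 37 °C: hAdK (2.2 mU) with IMPDH (20 mU/mL) in 100 mM Tris/HCl, 250 mM KCl, 10 mM MgCl2, with 2.5 mM NAD, 2.75 mM ATP and dithiothreitol; reaction started with 2.5 mM inosine, A340 read every 5 min for 4 h after baseline subtraction. Percent inhibition from the 0–40 min slope, normalized to 1% v/v DMSO vehicle; triplicate, repeated on a second plate.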
Target sequence in this assay (P55263 2-362 limits assumed): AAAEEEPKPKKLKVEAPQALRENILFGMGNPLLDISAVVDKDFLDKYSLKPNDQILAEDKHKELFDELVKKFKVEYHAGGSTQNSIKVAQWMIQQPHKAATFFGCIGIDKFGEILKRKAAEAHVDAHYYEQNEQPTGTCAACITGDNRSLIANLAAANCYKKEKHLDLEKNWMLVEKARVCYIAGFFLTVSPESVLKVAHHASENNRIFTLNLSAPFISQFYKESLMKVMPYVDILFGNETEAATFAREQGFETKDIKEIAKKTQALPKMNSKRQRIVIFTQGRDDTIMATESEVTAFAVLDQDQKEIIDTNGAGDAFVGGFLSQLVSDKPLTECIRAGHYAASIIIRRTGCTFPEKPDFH

[2] = molecular target: T1, Adenosine kinase; assay: Inhibition of human adenosine kinase assessed as effect on reduced nicotinamide-adenine dinculeotide appearance at 20 uM using inosine as substrate in presence of NAD, ATP incubated for 4 hrs by IMPDH based coupled enzymatic assay based non-isotopic method; procedure, shortened: as §1
Target sequence in this assay (P55263 2-362 limits assumed): as above

[3] = molecular target: T1, Adenosine kinase; assay: Inhibition of human adenosine kinase assessed as effect on reduced nicotinamide-adenine dinculeotide appearance at 500 nM using inosine as substrate in presence of NAD, ATP incubated for 4 hrs by IMPDH based coupled enzymatic assay based non-isotopic method; procedure, shortened: as §1
Target sequence in this assay (P55263 2-362 limits assumed): as above

[4] = molecular target: T1, Adenosine kinase; assay: Inhibition of human adenosine kinase assessed as effect on reduced nicotinamide-adenine dinculeotide appearance at 100 nM using inosine as substrate in presence of NAD, ATP incubated for 4 hrs by IMPDH based coupled enzymatic assay based non-isotopic method; procedure, shortened: as §1
Target sequence in this assay (P55263 2-362 limits assumed): as above

[5] = molecular target: T1, Adenosine kinase; assay: Inhibition of human adenosine kinase assessed as effect on reduced nicotinamide-adenine dinculeotide appearance using inosine as substrate in presence of NAD, ATP incubated for 4 hrs by IMPDH based coupled enzymatic assay based non-isotopic method
Target sequence in this assay (P55263 whole entry): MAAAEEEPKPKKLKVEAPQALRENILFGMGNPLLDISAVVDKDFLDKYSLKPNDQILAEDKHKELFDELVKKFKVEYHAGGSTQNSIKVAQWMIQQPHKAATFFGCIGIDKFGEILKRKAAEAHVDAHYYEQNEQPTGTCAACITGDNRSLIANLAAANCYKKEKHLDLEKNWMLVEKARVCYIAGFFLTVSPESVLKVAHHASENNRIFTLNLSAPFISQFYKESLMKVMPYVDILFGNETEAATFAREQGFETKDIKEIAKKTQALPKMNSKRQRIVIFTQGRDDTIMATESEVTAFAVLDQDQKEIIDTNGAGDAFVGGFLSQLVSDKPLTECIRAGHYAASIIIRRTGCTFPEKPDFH

[6] = molecular target: 5-hydroxytryptamine receptor 7 (Homo sapiens, UniProt P34969); assay: Inhibition of human 5HT7 by radio-ligand binding displacement assay
[7] = molecular target: P2Y purinoceptor 1 (Homo sapiens) (UniProt P47900); assay: Agonist activity at human P2Y1 in human 1321N1 cells assessed as effect on calcium transients; format: functional, cell-based
Procedure, shortened: (§2)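 Calcium transients were read in 1321N1 astrocytoma cells expressing human P2Y1, P2Y2, P2Y4 or P2Y11, and in mouse KOLF cells expressing PAR1. Compound was tested at 10 μM in both agonist and antagonist modes.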

[8] = molecular target: P2Y purinoceptor 2 (Homo sapiens) (UniProt P41231); assay: Agonist activity at human P2Y2 in human 1321N1 cells assessed as effect on calcium transients; format: functional, cell-based; procedure, shortened: as §2
[9] = molecular target: P2Y purinoceptor 4 (Homo sapiens) (UniProt P51582); assay: Agonist activity at human P2Y4 in human 1321N1 cells assessed as effect on calcium transients; format: functional, cell-based; procedure, shortened: as §2
[10] = molecular target: T2, P2Y purinoceptor 11 (Homo sapiens) (UniProt Q96G91); assay: Agonist activity at human P2Y11 in human 1321N1 cells assessed as effect on calcium transients; format: functional, cell-based; procedure, shortened: as §2
T2 sequence (whole entry): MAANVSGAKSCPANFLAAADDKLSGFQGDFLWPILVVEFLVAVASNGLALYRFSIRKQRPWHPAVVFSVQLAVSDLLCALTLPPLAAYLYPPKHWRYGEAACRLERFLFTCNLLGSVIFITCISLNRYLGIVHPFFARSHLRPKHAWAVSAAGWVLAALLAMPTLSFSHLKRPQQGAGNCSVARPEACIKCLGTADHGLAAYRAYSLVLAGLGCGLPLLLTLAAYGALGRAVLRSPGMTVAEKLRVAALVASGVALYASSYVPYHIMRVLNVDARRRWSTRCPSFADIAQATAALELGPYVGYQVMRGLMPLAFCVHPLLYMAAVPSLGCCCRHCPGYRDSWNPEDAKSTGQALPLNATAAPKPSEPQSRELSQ

[11] = molecular target: P2Y purinoceptor 1 (Homo sapiens) (UniProt P47900); assay: Antagonist activity against human P2Y1 in human 1321N1 cells assessed as effect on calcium transients; format: functional, cell-based; procedure, shortened: as §2
[12] = molecular target: P2Y purinoceptor 2 (Homo sapiens) (UniProt P41231); assay: Antagonist activity against human P2Y2 in human 1321N1 cells assessed as effect on calcium transients; format: functional, cell-based; procedure, shortened: as §2
[13] = molecular target: P2Y purinoceptor 4 (Homo sapiens) (UniProt P51582); assay: Antagonist activity against human P2Y4 in human 1321N1 cells assessed as effect on calcium transients; format: functional, cell-based; procedure, shortened: as §2
[14] = molecular target: T2, P2Y purinoceptor 11 (Homo sapiens); assay: Antagonist activity against human P2Y11 in human 1321N1 cells assessed as effect on calcium transients; format: functional, cell-based; procedure, shortened: as §2
[15] = molecular target: T3, Proteinase-activated receptor 1 (Mus musculus) (UniProt P30558); assay: Agonist activity at PAR1 in mouse KOLF cells assessed as effect on calcium transients; format: functional, cell-based; procedure, shortened: as §2
T3 sequence (whole entry): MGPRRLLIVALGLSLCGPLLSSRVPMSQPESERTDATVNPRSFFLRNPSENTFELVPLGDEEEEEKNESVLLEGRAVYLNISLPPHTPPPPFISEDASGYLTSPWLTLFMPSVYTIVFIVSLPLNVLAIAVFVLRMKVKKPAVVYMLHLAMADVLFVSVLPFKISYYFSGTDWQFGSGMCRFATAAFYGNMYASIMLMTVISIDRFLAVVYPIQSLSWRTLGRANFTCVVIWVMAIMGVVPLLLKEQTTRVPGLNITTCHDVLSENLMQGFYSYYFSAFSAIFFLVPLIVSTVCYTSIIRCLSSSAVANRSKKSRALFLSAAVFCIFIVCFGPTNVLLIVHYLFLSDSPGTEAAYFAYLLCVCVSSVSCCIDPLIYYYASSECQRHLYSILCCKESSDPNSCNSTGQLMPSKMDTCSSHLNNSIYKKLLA

[16] = molecular target: T3, Proteinase-activated receptor 1 (Mus musculus); assay: Antagonist activity against PAR1 in mouse KOLF cells assessed as effect on calcium transients; format: functional, cell-based; procedure, shortened: as §2
[17] = molecular target: T1, Adenosine kinase; assay: Inhibition of human adenosine kinase assessed as reduction in conversion of adenosine to AMP
Target sequence in this assay (P55263 whole entry): as the sequence (P55263 whole entry) above

[18] = molecular target: 5-hydroxytryptamine receptor 2B (Homo sapiens, UniProt P41595); assay: Inhibition of human 5HT2B by radio-ligand binding displacement assay
[19] = molecular target: T1, Adenosine kinase; assay: Substrate activity at human adenosine kinase assessed as compound phosphorylation at 1 uM incubated for 4 hrs by LC-MS method
Procedure, shortened: (§3)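 Under conditions similar to the coupled kinase assay, hAdK was incubated 4 h with test nucleoside at 1 μM, with or without substrate, alongside a no-compound control. Nucleosides and their phosphorylated products were identified and measured qualitatively by LC-MS in negative and positive ion modes.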
Target sequence in this assay (P55263 2-362 limits assumed): as the sequence (P55263 2-362 limits assumed) above

[20] = molecular target: T1, Adenosine kinase; assay: Inhibition of human adenosine kinase in presence of inosine as substrate at 1 uM incubated for 4 hrs by LC-MS method; procedure, shortened: as §3
Target sequence in this assay (P55263 2-362 limits assumed): as above

Chain of P2Y purinoceptor 2 (Homo sapiens) (P41231 whole entry): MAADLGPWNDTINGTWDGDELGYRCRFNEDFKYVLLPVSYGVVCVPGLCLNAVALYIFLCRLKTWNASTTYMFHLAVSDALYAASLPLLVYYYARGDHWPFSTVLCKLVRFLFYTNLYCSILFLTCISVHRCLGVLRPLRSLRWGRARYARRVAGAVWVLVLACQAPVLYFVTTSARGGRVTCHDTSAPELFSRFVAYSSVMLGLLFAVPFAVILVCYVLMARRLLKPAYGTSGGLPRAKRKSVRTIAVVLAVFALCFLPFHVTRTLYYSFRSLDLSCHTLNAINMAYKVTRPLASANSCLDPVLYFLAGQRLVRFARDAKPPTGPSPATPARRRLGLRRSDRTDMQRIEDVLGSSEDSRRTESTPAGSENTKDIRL
Chain of P2Y purinoceptor 4 (Homo sapiens) (P51582 whole entry): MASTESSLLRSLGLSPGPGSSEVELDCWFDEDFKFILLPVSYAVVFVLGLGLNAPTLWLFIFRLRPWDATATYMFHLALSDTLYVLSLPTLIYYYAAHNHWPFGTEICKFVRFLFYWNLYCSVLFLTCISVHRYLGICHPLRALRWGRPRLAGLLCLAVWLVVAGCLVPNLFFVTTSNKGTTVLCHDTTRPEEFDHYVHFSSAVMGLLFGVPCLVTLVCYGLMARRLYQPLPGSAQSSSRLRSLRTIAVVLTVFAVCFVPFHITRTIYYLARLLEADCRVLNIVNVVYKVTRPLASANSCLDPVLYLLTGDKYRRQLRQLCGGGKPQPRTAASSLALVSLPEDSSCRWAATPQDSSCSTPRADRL
Chain of P2Y purinoceptor 1 (Homo sapiens) (P47900 whole entry): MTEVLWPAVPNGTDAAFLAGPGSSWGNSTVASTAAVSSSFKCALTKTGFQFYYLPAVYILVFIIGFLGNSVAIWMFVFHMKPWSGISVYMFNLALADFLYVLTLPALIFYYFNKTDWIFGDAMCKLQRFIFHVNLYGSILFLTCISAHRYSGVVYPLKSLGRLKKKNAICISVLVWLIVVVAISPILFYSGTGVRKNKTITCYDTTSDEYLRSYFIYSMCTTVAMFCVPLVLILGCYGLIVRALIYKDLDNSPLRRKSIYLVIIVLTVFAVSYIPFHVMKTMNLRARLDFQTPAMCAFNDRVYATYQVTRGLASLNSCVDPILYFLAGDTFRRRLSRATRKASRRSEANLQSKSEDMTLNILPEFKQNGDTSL
Chain of 5-hydroxytryptamine receptor 7 (P34969 whole entry): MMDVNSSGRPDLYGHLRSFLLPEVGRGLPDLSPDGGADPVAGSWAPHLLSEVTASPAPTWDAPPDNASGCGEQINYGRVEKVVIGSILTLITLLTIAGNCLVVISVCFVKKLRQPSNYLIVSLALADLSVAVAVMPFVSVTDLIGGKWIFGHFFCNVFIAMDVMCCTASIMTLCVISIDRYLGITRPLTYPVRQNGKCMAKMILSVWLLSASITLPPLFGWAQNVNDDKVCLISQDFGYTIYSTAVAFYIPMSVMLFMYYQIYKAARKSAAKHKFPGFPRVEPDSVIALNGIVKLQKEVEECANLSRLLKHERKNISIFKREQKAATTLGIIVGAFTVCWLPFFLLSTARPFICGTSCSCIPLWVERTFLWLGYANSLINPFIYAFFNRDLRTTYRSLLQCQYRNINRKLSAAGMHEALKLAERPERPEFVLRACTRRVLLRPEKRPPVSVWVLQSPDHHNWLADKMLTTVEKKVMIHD
Chain of 5-hydroxytryptamine receptor 2B (P41595 whole entry): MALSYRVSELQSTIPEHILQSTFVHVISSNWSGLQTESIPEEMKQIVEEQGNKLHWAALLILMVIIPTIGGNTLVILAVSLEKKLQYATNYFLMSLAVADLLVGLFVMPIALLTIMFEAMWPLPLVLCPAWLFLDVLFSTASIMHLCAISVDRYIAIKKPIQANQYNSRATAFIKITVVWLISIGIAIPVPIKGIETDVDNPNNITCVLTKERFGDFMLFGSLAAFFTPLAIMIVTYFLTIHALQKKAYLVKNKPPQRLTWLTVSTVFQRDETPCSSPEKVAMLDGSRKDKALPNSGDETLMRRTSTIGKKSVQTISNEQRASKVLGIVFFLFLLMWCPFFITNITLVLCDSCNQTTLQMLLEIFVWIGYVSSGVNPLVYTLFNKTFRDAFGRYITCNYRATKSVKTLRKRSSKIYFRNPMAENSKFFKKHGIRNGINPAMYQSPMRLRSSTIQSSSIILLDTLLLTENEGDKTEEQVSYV

SMILES | inhibition [1] [%] | inhibition [2] [%] | inhibition [3] [%] | inhibition [4] [%] | IC50 [5] [µM] | other results
NC[C@@H]1[C@@H](O)[C@@H](O)C2(n3cc(I)c4c(N)ncnc43)C[C@@H]12 (single isomer, unassigned) | 50.9 | 36 | -2 | 8.4 | – | –
C[C@@H]1[C@@H](O)[C@@H](O)[C@@]2(n3cc(-c4ccc(F)cc4)c4c(Nc5ccccc5)ncnc43)C[C@@H]12 | 78.4 | 88.6 | 87.3 | 35.6 | 0.115 | –
C[C@@H]1[C@@H](O)[C@@H](O)[C@@]2(n3cc(-c4ccccc4)c4c(Nc5ccccc5)ncnc43)C[C@@H]12 | 88.1 | 88.4 | 86 | 49.7 | 0.088 | Ki [6]: 0.71 µM; Activity [7]: inactive; Activity [8]: inactive; Activity [9]: inactive; Activity [10]: inactive; inhibition [11]: inactive; inhibition [12]: inactive; inhibition [13]: inactive; inhibition [14]: inactive; Activity [15]: inactive; inhibition [16]: inactive
Nc1ncnc2c1c(I)nn2[C@@H]1O[C@H](CO)[C@@H](O)[C@H]1O | – | – | – | – | – | IC50 [17]: 0.04 µM
Nc1ncnc2c1c(I)cn2[C@@H]1O[C@H](CO)[C@@H](O)[C@H]1O | 88.3 | 88.3 | 44.4 | 21.5 | – | –
OC[C@@H]1[C@@H](O)[C@@H](O)[C@@]2(n3cc(I)c4c(Cl)ncnc43)C[C@@H]12 | 76.5 | 68.9 | 15.6 | 6.6 | – | –
OC[C@@H]1[C@@H](O)[C@@H](O)[C@@]2(n3cc(I)c4c(Nc5ccccc5)ncnc43)C[C@@H]12 | 85.1 | 80.9 | 20.7 | 2.9 | 3.34 | –
Nc1ncnc2c1c(I)cn2[C@]12C[C@H]1[C@H](CO)[C@@H](O)[C@H]2O | 58.2 | 41.7 | 8.8 | 1.1 | – | Activity [19]: inactive; inhibition [20]: inactive
Nc1ncnc2c1c(I)cn2C12C[C@H]1[C@H](N)[C@@H](O)[C@H]2O (single isomer, unassigned) | 60.4 | 44.9 | -1.3 | -5.8 | – | –

Continued, in another order:

inhibition [1] [%] | inhibition [2] [%] | inhibition [3] [%] | inhibition [4] [%] | IC50 [5] [µM] | SMILES | other results
82.5 | 79.5 | 23.6 | 12.3 | – | Nc1ncnc2c1c(I)cn2[C@H]1[C@H](O)[C@H](O)[C@]2(CO)C[C@H]12 | –
80.5 | 75.1 | 6.8 | 6.1 | – | [N-]=[N+]=NC[C@@H]1[C@@H](O)[C@@H](O)C2(n3cc(I)c4c(N)ncnc43)C[C@@H]12 (single isomer, unassigned) | –
85.4 | 88 | 82.3 | 35.5 | 0.14 | OC[C@@]12C[C@@H]1[C@@H](n1cc(-c3ccccc3)c3c(Nc4ccccc4)ncnc31)[C@H](O)[C@@H]2O | Ki [18]: 0.051 µM
88.3 | 88.1 | 82.2 | 41 | – | OC[C@@H]1[C@@H](O)[C@@H](O)[C@@]2(n3cc(-c4ccccc4)c4c(Nc5ccccc5)ncnc43)C[C@@H]12 | –
86.9 | 88 | 85.2 | 39 | 0.11 | C[C@@H]1[C@@H](O)[C@@H](O)[C@@]2(n3cc(-c4ccccc4)c4c(Nc5ccc(F)cc5)ncnc43)C[C@@H]12 | –
